Assay results: the EternaBench riboswitch data

Test system: MS2 coat protein
Assay: apparent Kd, MS2 coat protein; higher = weaker binding; RNA-MaP array; FMN 200 µM where present
Method in brief: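 Designs on Illumina sequencing-chip clusters, transcribed by stalled E. coli RNA polymerase, were exposed to SNAP-549-labelled MS2 coat protein in doubling steps from 0.7 or 1.5 nM up to 3 µM, without and then with constant ligand. The buffer held 100 mM Tris-HCl pH 7.5, 80 mM KCl, 4 mM MgCl2, BSA, DTT, yeast tRNA and Tween-20. Apparent Kd values are medians of filtered per-cluster binding-curve fits to green signal normalised to red-channel RNA signal and control-cluster median Fmax.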

[1] = designed as: OFF switch for flavin mononucleotide, no ligand
[2] = ligand present: flavin mononucleotide, designed as: OFF switch for flavin mononucleotide
[3] = designed as: ON switch for flavin mononucleotide, no ligand
[4] = ligand present: flavin mononucleotide, designed as: ON switch for flavin mononucleotide

Sequence | apparent Kd [1] [nM] | apparent Kd [2] [nM] | apparent Kd [3] [nM] | apparent Kd [4] [nM]
ACAAGAUCAGGAUAUACAUGAGGAUCACCCAUGUAUUUCAAAAAGGGACUUUCUUAAUGUAGAAGGGAUCUUGU | 22.5 | 94.4 |  | 
ACAAGAUCAGGAUAUACAUGAGGAUCACCCAUGUUUAUCAAAAAAGGGCUUUCUUAAUGUAGAAGGGAUCUUGU | 84.5 | 64.1 |  | 
ACAAGAUCAGGAUAUACAUGAGGAUCACCCAUGUUUAUCAAAAAGGGACUUUCUUUAUGUAGAAGGGAUCUUGU | 72.8 | 70.1 |  | 
ACAAGAUCAGGAUAUACAUGAGGAUCACCCAUGUUUAUCCAAAAGGGACUUUCUUUAUGUAGAAGGGAUCUUGU | 16.8 | 32.3 |  | 
ACAAGGCAUGUAGGAUAUCCAUUGCGUCGCGAUGGAGAAGGACAACACACAUGAGGAUCACCCAUGUGGUCACCCAUGUCGUGU | 51.3 | 169 |  | 
ACAAGGCAUGUAGGAUAUCCAUUGCGUCGCGAUGGAGAAGGGCAACACACAUGAGGAUCACCCAUGUGGUCACCCAUGUCGUGU | 55.8 | 68.8 |  | 
ACACACCCAUGAGGUCCCUCCACAUGAGGAUCACCCAUGUGCAGAAGGUACGGCACGGUGUGCGGUAAGGAUAUGUACAAGUAA | 6.08 | 7.71 |  | 
ACACAUGAGGAUCACCCAUGUACGCGCUGACAGGAGGUCUCACAGGAUAUAUGUAGUGAUGCUACAUAGAAGGGUGAUACCGCG |  |  | 67.5 | 16.2
ACACCGUCAGGAUAUUGGAAGACACCCAGGAGGGUGCCUUUCGAGAAGGGACAUGAGGAUCACCCAUGUGCAGU | 27.9 | 58.6 |  | 
ACAGAGGCUGACAUGAGGAUCACCCAUGUUAGAUUGUUAUGUCAGGAUAUUAUCUCGCAACGAGAUAAGAAGGGACCCUCUGUG |  |  | 37.5 | 7.98
ACAGAGGCUGACAUGAGGAUCACCCAUGUUAGAUUGUUAUGUCAGGAUAUUGUCUAGCAACUAGACAAGAAGGGACCCUCUGUG |  |  | 39.2 | 9.69
ACAGAGUGAAGACAGGAUAUUCGCGAUGGCACAUGAGGAUCACCCAUGUUUUGAGCACAUAAACAGAAGAAGGGUUAAAACUCAG |  |  | 132 | 13.8
ACAGGAAACACAGGAUAUGAGCGAAAUAGAGACAUGAGGAUCACCCAUGUACCGUAGAGAACCGGUCAGAAGGGUGACUCCCGU |  |  | 25.4 | 18.9
ACAGGCUUCGAGAAGGACAUGAGGAUCACCCAUGUGCGUGUGAAGCAGCCGUGAGGCUGCAUCAUGUAGGAUAUCGGAGUCUGU | 63.8 | 374 |  | 
ACAGUCACAAUAACUUGUGGGCGUGAGGAUAUAUAUGGCUCGGAGCGGACAUGAGGAUCACCCAUGUAGAAGGCACGAACUAAU | 6.1 | 8.54 |  | 
ACAGUUCUGCAAGGAUAUCGUCCUAGUUUGUUUCGAGAAGGUGCUUUAGUUUAUUCCUUUUGUUUACAUGAGGAUCACCCAUGU | 23.6 | 16.9 |  | 
ACAUACAUUCGAGGAUAUCGGUGAACAAAUUAACGAGAAGGCGAAAUACUUUUUAAUCUUAUAAACAUGAGGAUCACCCAUGUA |  |  | 19.9 | 20.7
ACAUACAUUCGAGGAUAUCGGUGAUAAAUUUUACGAGAAGGCGAUUUACGGCAUAAUGCUGUAGACAUGAGGAUCACCCAUGUA |  |  | 71.5 | 39.2
ACAUGAGACUAAGGAUAUGGUGUACCUACAUGUGACAUGAGGAUCACCCAUGUGGUAAGUAUGACUCAGAAGGUAGAGAUAUGU |  |  | 414 | 37.2
ACAUGAGACUUAGGAUAUGUUGUACCUACAUGUGACAUGAGGAUCACCCAUGUGGUAAGUAUGACACAGAAGGAAGAGAUAUGU |  |  | 21.4 | 19.9
ACAUGAGAUCGAGGAUAUUUUGUACCUACAUGUGACAUGAGGAUCACCCAUGUGGUAAGUAUGAGAAAGAAGGCGAAGAUAUGU |  |  | 41.4 | 22.1
ACAUGAGGAUCACCCAUGUAAAAUUAAGAAGGUAGAUACUUGAGGAUCACCCAUGUACAUGGGACUAAGGAUAUUAUAAUAAUU |  |  | 55.7 | 49.1
ACAUGAGGAUCACCCAUGUAUUACAUGGUUAAGUUUAUUAACAGAAGGCGAAAUUACCACUUGGUCGAGGAUAUGUAUUCUAUU | 40.3 | 40.7 |  | 
ACAUGAGGAUCACCCAUGUAUUCAUAGGAUAUACAACAUGAGUUUCAUUCAUGUAAACAUGUAUUGUAGAAGGAUGUUACAUGU | 13.6 | 15 |  | 
ACAUGAGGAUCACCCAUGUGAGGAUCACCCAUGUUAUAUUUCAGAAGGCUCGUGUGUUUGAUGAGAGAGGAUAUGGAAUAUAGG | 101 | 71.1 |  | 
ACAUGAGGAUCACCCAUGUUAAACGAGGAUAUUUGACUGCACAUGAGGUUCACCCAUGUCCUGCCGAAGAAGGUGUGAAUAAUU |  |  | 33.9 | 32.6
ACAUGAGGAUCACCCAUGUUAUCCGGGACUUCAAUUGUUUCUAGAAGGCUGUUUGCUUGUUAGUCAGAGGAUAUAGAAUCAAAU | 10.2 | 10.1 |  | 
